Results pooled from the literature.
Each line is one published result; the experiments were not run side by side. ≈ marks a conversion by molar mass, not a printed value.

SMILES | tested on | assay | test system | conditions | quantity | result
Cc1nn(-c2ccccc2)c2c1C(c1cncs1)N(C(=O)c1ccncc1)N2 (stereo not drawn) | Cryptococcus neoformans | microbial growth | – | clinical isolate | MIC | 64 µg/mL
C=CC(=O)NC1CCN(c2ncc3ncnc(Nc4ccc(Oc5ccc6c(c5)ncn6C)c(C)c4)c3n2)CC1 | SNU-182 | cell growth or viability | – | – | EC50 | 0.000191 µM
CC(C)=CCCC(C)=CC=O (mixture of isomers) | Cryptococcus neoformans | microbial killing, broth dilution | – | clinical isolate | MFC | 1600 µg/mL
Cc1c(C(=O)O)ccc2c3n(nc12)[C@@H]1[C@H](C3)N(CC2CC2)[C@@]2(C(=O)Nc3cc(Cl)ccc32)[C@H]1c1cccc(Cl)c1F | SW982 | cell growth or viability, resazurin | – | – | GI50 | 0.00034 µM
COc1cc2nc(N3CCN(C(=O)C4COc5ccccc5O4)CC3)nc(N)c2cc1OC (stereo not drawn) | CNE-2 | cell growth or viability, MTT | – | 48 h | IC50 | 30.7 µM
Clc1ccccc1C(c1ccccc1)(c1ccccc1)n1ccnc1 | Cryptococcus neoformans | microbial growth | – | clinical isolate | MIC | 4 µg/mL
C=CC(=O)N1CCN(c2nc(=O)n(-c3c(C)ccnc3C(C)C)c3nc(-c4c(O)cccc4F)c(F)cc23)[C@@H](C)C1 | NCI-H358 | cell growth or viability, ATP luminescence | – | – | IC50 | 0.0441 µM
Nc1ccc(/C=C/C(=O)N2CCc3c(oc4c(-c5ccc(F)cc5)cc(-c5ccc(C(=O)N6C[C@@H]7[C@H](C6)C7(F)F)nn5)cc34)C2)cn1 | ASPC1 | cell growth or viability, CCK-8 | – | 72 h | IC50 | 0.26 µM
COc1ccc2c(C(=O)c3c(F)c(F)c(F)c(F)c3F)c(-c3ccc(OC)c(O)c3)[nH]c2c1 | – | tubulin polymerisation, inhibitor, absorbance | – | – | IC50 | > 20 µM
Cc1nn(-c2ccccc2)c2c1C(c1ccco1)N(C(=O)c1ccncc1)N2 (stereo not drawn) | Cryptococcus neoformans | microbial growth | – | clinical isolate | MIC | 2 µg/mL
C=CCc1ccc(O)c(OC)c1 | Cryptococcus neoformans | microbial killing, broth dilution | – | clinical isolate | MFC | 400 µg/mL (≈ 2440 µM)
Cc1nn(-c2ccccc2)c2c1C(c1ccc(O)cc1)N(C(=O)c1ccncc1)N2 (stereo not drawn) | Cryptococcus neoformans | microbial growth | – | clinical isolate | MIC | > 100 µg/mL
O=C(O)c1cn(C2CC2)c2cc(N3CCNCC3)c(F)cc2c1=O | Bacillus subtilis | microbial growth | ATCC6051 | – | MIC | 2 µM
C=C(F)C(=O)N1CCN(c2nc(OC[C@@H]3CCCN3C)nc3c2CCN(c2cccc4cccc(Cl)c24)C3)C[C@@H]1CC#N | NCI-H358 | cell growth or viability, ATP luminescence | – | 3D culture | IC50 | 0.00385 µM
COC1=CC(=O)c2ccccc2C1=O | Nakaseomyces glabratus | microbial growth, broth dilution | ATCC2001 | 24 h | MIC | 25 µg/mL
